Test results from ChEMBL document CHEMBL1123928, “Inhibition of human sputum elastase by substituted 2-pyrones” (J Med Chem, 1987).
≈ marks a conversion by molar mass, not a printed value.

Experiments:
[1] = target: T1, trypsin (Serine protease 1) (Bos taurus, UniProt P00760); assay: Solubility against bovine trypsin; format: ADME; conditions: cattle
T1 sequence (P00760 whole entry): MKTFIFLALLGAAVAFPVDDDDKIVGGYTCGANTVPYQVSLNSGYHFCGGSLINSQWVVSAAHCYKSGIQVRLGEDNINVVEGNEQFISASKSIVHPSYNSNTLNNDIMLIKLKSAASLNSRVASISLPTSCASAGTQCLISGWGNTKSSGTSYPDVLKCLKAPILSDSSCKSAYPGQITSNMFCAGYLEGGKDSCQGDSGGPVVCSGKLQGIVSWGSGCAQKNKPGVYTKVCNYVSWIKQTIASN
Procedure, shortened: (§1)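 Single-point screen run under the HSE assay conditions (0.1 M HEPES, 0.5 M NaCl, 14.8% Me2SO, pH 7.5, 37 °C). One inhibitor concentration near its solubility limit: 25, 10, 1000 or 200 μM depending on compound. One substrate concentration at 0.29 Km; porcine elastase Km 2600 μM. Each run at least twice; p-nitrophenol read at 400 nm.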

[2] = test system: alpha-chymotrypsin; assay: (§2) Solubility against bovine alpha-chymotrypsin; format: ADME, Bos taurus; conditions: cattle; procedure, shortened: as §1
[3] = target: T2, Neutrophil elastase (Homo sapiens, UniProt P08246); assay: (§3) Evaluated for inhibition of the human sputum elastase (HSE)
T2 sequence (P08246 whole entry): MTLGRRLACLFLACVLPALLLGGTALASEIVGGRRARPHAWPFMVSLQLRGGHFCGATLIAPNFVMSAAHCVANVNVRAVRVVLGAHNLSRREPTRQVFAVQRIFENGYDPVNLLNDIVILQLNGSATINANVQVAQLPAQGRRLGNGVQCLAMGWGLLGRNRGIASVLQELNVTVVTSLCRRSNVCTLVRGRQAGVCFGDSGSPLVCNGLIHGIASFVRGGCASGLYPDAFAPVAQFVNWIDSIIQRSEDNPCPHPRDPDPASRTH
Procedure, shortened: (§4)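 HSE from sputum prepared in 50 mM NaOAc/0.45 M NaCl pH 5.5. Assay in 0.1 M HEPES, 0.5 M NaCl, 14.8% Me2SO, pH 7.5, 37 °C. Inhibitor at two or more concentrations (4–250 μM depending on compound). […] Ki from Hanes–Woolf plots with Dixon-type replots.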

[4] = target: pancreatic elastase (Sus scrofa, UniProt P00772+P08419); assay: Solubility against porcine pancreatic elastase; format: ADME, protein assay; conditions: pig; procedure, shortened: as §1
[5] = Evaluated for Non-competitive inhibition of the human sputum elastase (HSE); procedure, shortened: as §4
[6] = test system: alpha-chymotrypsin; assay: as §2; format: ADME, organism-based, Bos taurus; conditions: cattle; procedure, shortened: as §1
[7] = as §3; format: functional; procedure, shortened: as §4
[8] = Evaluated for inhibition of the human sputum elastase (HSE) at 1000 micro M; No activity
[9] = Evaluated for uncompetitive inhibition of the human sputum elastase (HSE); procedure, shortened: as §4

Question: With `CCCCCCCCC(=O)c1c(O)cc(CCCCCCCC)oc1=O` as the compound, how does the solubility [1] read?
Answer: Its solubility is 25 µM (≈ 9.11 µg/mL).

Question: And the inhibitor concentration tested (near solubility limit) [2]?
Answer: The inhibitor concentration tested (near solubility limit) was 25 µM.

Question: And the Ki [3]?
Answer: The Ki was 4.6 µM.

Question: And the inhibitor concentration tested (near solubility limit) [4]?
Answer: The inhibitor concentration tested (near solubility limit) was 25 µM.

Question: For `CCCCCC(=O)c1c(O)cc(C)oc1=O`, which solubility [1] is on record?
Answer: Its solubility is 200 µM (≈ 44.9 µg/mL).

Question: What about the Ki [5] of the same compound?
Answer: Its Ki is 2000 µM.

Question: And the inhibitor concentration tested (near solubility limit) [2]?
Answer: The inhibitor concentration tested (near solubility limit) was 200 µM.

Question: What about the inhibitor concentration tested (near solubility limit) [4] of the same compound?
Answer: Its inhibitor concentration tested (near solubility limit) is 200 µM.

Question: For `CCCCCCCC(=O)c1c(O)cc(CCCCCCC)oc1=O`, which solubility [1] is on record?
Answer: The solubility was 25 µM (≈ 8.41 µg/mL).

Question: What about the inhibitor concentration tested (near solubility limit) [2] of the same compound?
Answer: Its inhibitor concentration tested (near solubility limit) is 25 µM.

Question: What about the Ki [3] of the same compound?
Answer: Its Ki is 15 µM.

Question: What about the inhibitor concentration tested (near solubility limit) [4] of the same compound?
Answer: Its inhibitor concentration tested (near solubility limit) is 25 µM.

Question: Which solubility [1] does the source give for `CCCCCCCc1cc(O)cc(=O)o1` here?
Answer: The solubility was 200 µM (≈ 42.1 µg/mL).

Question: What about the inhibitor concentration tested (near solubility limit) [2] of the same compound?
Answer: The inhibitor concentration tested (near solubility limit) was 200 µM.

Question: And the Ki [3]?
Answer: The Ki was 1100 µM.

Question: What about the inhibitor concentration tested (near solubility limit) [4] of the same compound?
Answer: Its inhibitor concentration tested (near solubility limit) is 200 µM.

Question: What does the source list for `CCCCCCCCCCCC(=O)c1c(O)cc(C)oc1=O`?
Answer: solubility [1]: 200 µM (≈ 61.7 µg/mL); Ki [5]: 54 µM; inhibitor concentration tested (near solubility limit) [2]: 200 µM; inhibitor concentration tested (near solubility limit) [4]: 200 µM

Question: Which results are given for `CCCCCCCCCC(=O)c1c(O)cc(C)oc1=O`?
Answer: solubility [1]: 200 µM (≈ 56.1 µg/mL); Ki [5]: 250 µM; inhibitor concentration tested (near solubility limit) [2]: 200 µM; inhibitor concentration tested (near solubility limit) [4]: 200 µM

Question: Which results are given for `CCCCCCCCCCCC(=O)c1c(O)cc(CCCCCCCCCCC)oc1=O`?
Answer: solubility [1]: 10 µM (≈ 4.49 µg/mL); solubility [6]: 10 µM (≈ 4.49 µg/mL); inhibitor concentration tested (near solubility limit) [4]: 10 µM

Question: For `CCCCCCCC(=O)c1c(O)cc(C)oc1=O`, which solubility [1] is on record?
Answer: The solubility was 200 µM (≈ 50.5 µg/mL).

Question: And the Ki [5]?
Answer: Its Ki is 400 µM.

Question: And the inhibitor concentration tested (near solubility limit) [2]?
Answer: Its inhibitor concentration tested (near solubility limit) is 200 µM.

Question: And the inhibitor concentration tested (near solubility limit) [4]?
Answer: Its inhibitor concentration tested (near solubility limit) is 200 µM.

Question: What does the source list for `CCCCCCCCCCCc1cc(O)cc(=O)o1`?
Answer: solubility [1]: 200 µM (≈ 53.3 µg/mL); inhibitor concentration tested (near solubility limit) [2]: 200 µM; Ki [7]: 83 µM; inhibitor concentration tested (near solubility limit) [4]: 200 µM

Question: With `CCCCCc1cc(O)cc(=O)o1` as the compound, how does the solubility [1] read?
Answer: The solubility was 200 µM (≈ 36.4 µg/mL).

Question: What about the inhibitor concentration tested (near solubility limit) [2] of the same compound?
Answer: Its inhibitor concentration tested (near solubility limit) is 200 µM.

Question: And the Ki [3]?
Answer: The Ki was 1700 µM.

Question: What about the inhibitor concentration tested (near solubility limit) [4] of the same compound?
Answer: Its inhibitor concentration tested (near solubility limit) is 200 µM.

Question: Which solubility [1] does the source give for `COC1=C/C(=C\C(=O)C(=O)O)OC(O)=C1` here?
Answer: Its solubility is 1000 µM (≈ 212 µg/mL).

Question: What about the inhibitor concentration tested (near solubility limit) [2] of the same compound?
Answer: Its inhibitor concentration tested (near solubility limit) is 1000 µM.

Question: What about the Ki [8] of the same compound?
Answer: Its Ki is “No inhibitory activity”.

Question: What about the inhibitor concentration tested (near solubility limit) [4] of the same compound?
Answer: Its inhibitor concentration tested (near solubility limit) is 1000 µM.

Question: With `CCCCCCCCCc1cc(O)cc(=O)o1` as the compound, how does the solubility [1] read?
Answer: Its solubility is 200 µM (≈ 47.7 µg/mL).

Question: What about the inhibitor concentration tested (near solubility limit) [2] of the same compound?
Answer: Its inhibitor concentration tested (near solubility limit) is 200 µM.

Question: What about the Ki [3] of the same compound?
Answer: The Ki was 400 µM.

Question: And the inhibitor concentration tested (near solubility limit) [4]?
Answer: The inhibitor concentration tested (near solubility limit) was 200 µM.

Question: Which results are given for `CCCCCCCCCc1cc(OC)cc(=O)o1`?
Answer: solubility [1]: 200 µM (≈ 50.5 µg/mL); Ki [9]: 130 µM; inhibitor concentration tested (near solubility limit) [2]: 200 µM; inhibitor concentration tested (near solubility limit) [4]: 200 µM

Question: With `CCOC(=O)C(=O)/C=C1\C=C(OC)C=C(O)O1` as the compound, how does the solubility [1] read?
Answer: The solubility was 200 µM (≈ 48 µg/mL).

Question: What about the inhibitor concentration tested (near solubility limit) [2] of the same compound?
Answer: The inhibitor concentration tested (near solubility limit) was 200 µM.

Question: What about the Ki [3] of the same compound?
Answer: The Ki was 120 µM.

Question: And the inhibitor concentration tested (near solubility limit) [4]?
Answer: The inhibitor concentration tested (near solubility limit) was 200 µM.

Question: With `CCCCCCCCCC(=O)c1c(O)cc(CCCCCCCCC)oc1=O` as the compound, how does the solubility [1] read?
Answer: The solubility was 25 µM (≈ 9.81 µg/mL).

Question: What about the inhibitor concentration tested (near solubility limit) [2] of the same compound?
Answer: The inhibitor concentration tested (near solubility limit) was 25 µM.

Question: What about the Ki [3] of the same compound?
Answer: Its Ki is 7.9 µM.

Question: What about the inhibitor concentration tested (near solubility limit) [4] of the same compound?
Answer: Its inhibitor concentration tested (near solubility limit) is 25 µM.

Question: Which results are given for `CCCCOC(=O)C(=O)/C=C1\C=C(OC)C=C(O)O1`?
Answer: solubility [1]: 200 µM (≈ 53.7 µg/mL); inhibitor concentration tested (near solubility limit) [2]: 200 µM; Ki [3]: 350 µM; inhibitor concentration tested (near solubility limit) [4]: 200 µM

Question: With `CCCCCC(=O)c1c(O)cc(CCCCC)oc1=O` as the compound, how does the solubility [1] read?
Answer: Its solubility is 25 µM (≈ 7.01 µg/mL).

Question: And the Ki [5]?
Answer: Its Ki is 67 µM.

Question: What about the inhibitor concentration tested (near solubility limit) [2] of the same compound?
Answer: Its inhibitor concentration tested (near solubility limit) is 25 µM.

Question: And the inhibitor concentration tested (near solubility limit) [4]?
Answer: The inhibitor concentration tested (near solubility limit) was 25 µM.

Question: Which solubility [1] does the source give for `CCCCCOC(=O)C(=O)/C=C1\C=C(OC)C=C(O)O1` here?
Answer: The solubility was 200 µM (≈ 56.5 µg/mL).

Question: And the inhibitor concentration tested (near solubility limit) [2]?
Answer: Its inhibitor concentration tested (near solubility limit) is 200 µM.

Question: What about the Ki [3] of the same compound?
Answer: Its Ki is 410 µM.

Question: What about the inhibitor concentration tested (near solubility limit) [4] of the same compound?
Answer: Its inhibitor concentration tested (near solubility limit) is 200 µM.

Question: Which solubility [1] does the source give for `CCCCCCCc1cc(OC)cc(=O)o1` here?
Answer: The solubility was 200 µM (≈ 44.9 µg/mL).

Question: What about the Ki [9] of the same compound?
Answer: Its Ki is 140 µM.

Question: What about the inhibitor concentration tested (near solubility limit) [2] of the same compound?
Answer: Its inhibitor concentration tested (near solubility limit) is 200 µM.

Question: And the inhibitor concentration tested (near solubility limit) [4]?
Answer: Its inhibitor concentration tested (near solubility limit) is 200 µM.
